In paper PMC3144539 (British Journal of Pharmacology, 2011):

Assays:
[1] = beagle dogs, single 10 mg/kg dose of the capsules; ref Liu et al., 2007; cited from earlier work
[2] = Plasma levels in NOD/SCID mice given 4-HPR/LXS with or without ketoconazole; assay type: in vivo
In short: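 NOD/SCID mice, 5–6 weeks old, were gavaged with 180 mg·kg−1 per day test compound (lipid-matrix powder slurried in water, two divided doses), alone or with ketoconazole. The dose-ranging arm was sampled 4 h after the ninth dose, the 25 mg·kg−1 arm 4 h after the fifth dose. Light-protected cardiac-puncture plasma was analysed by HPLC. Cohorts of three; mean ± SD.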

[3] = paediatric phase I study, neuroblastoma patients; ref Villablanca et al., 2006; cited from earlier work
human cancer cell lines = settings: variety of human cancer cell lines in vitro; ref Delia et al., 1993; Mariotti et al., 1994; Kalemkerian et al., 1995; Oridate et al., 1996; O'Donnell et al., 2002; cited from earlier work
human CYP3A4 = human CYP3A4 (Homo sapiens, UniProt P08684); experiment: Formation of 4-oxo-4-HPR from 4-HPR in human CYP3A4 isoenzyme microsomes; assay type: in vitro ADME; settings: 4-HPR 10 µM, NADPH generating system
human CYP3A4, sequence (P08684 whole entry): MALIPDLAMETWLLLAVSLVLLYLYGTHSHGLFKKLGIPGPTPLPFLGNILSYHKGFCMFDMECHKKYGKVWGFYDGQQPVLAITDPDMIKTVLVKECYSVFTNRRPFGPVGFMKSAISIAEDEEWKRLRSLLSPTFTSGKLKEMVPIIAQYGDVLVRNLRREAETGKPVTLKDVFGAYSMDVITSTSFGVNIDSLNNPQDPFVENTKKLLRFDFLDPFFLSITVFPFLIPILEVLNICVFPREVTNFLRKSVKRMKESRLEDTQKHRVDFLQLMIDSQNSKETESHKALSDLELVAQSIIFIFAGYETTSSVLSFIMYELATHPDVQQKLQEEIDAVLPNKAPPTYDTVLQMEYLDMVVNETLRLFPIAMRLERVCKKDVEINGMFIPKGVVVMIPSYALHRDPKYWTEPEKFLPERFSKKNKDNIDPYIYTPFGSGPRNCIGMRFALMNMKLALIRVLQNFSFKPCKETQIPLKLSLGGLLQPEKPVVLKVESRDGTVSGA

[4] = Plasma levels in neuroblastoma patients given 4-HPR/LXS oral powder; assay type: in vivo; settings: human, 595 mg/m2 per day
In short: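 Three relapsed/refractory neuroblastoma patients received oral lipid-matrix powder, 595 mg·m−2 per day given twice daily 12 h apart. On day 6 of cycle 1, venous blood was drawn just before the morning dose and every 2 h to 8 h. Samples went into foil-wrapped heparinized tubes, were centrifuged immediately, stored at −80°C and handled in the dark. Plasma was assayed by HPLC.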

[5] = Plasma levels in nu/nu mice given 4-HPR/LXS with or without ketoconazole; assay type: in vivo, athymic nude (nu/nu) mice
In short: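 Athymic nude mice, 5–6 weeks old, were gavaged with test compound in lipid-matrix powder slurried in sterile water, 180 mg·kg−1 per day in two divided doses, alone or with ketoconazole at increasing doses. Killed 4 h after the ninth dose. Plasma from isoflurane cardiac-puncture blood, collected in the dark, was analysed by HPLC. Three mice per condition; mean ± SD.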

[6] = 4-HPR and 4-MPR metabolism kinetics in pooled mouse liver microsomes; assay type: in vitro ADME; settings: pH 7.4
In short: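 Pooled mouse liver microsomes at 0.5 mg protein·mL−1 with NADPH-generating solutions in 0.1 M potassium phosphate, pH 7.4, preincubated 20 min at 37°C. Substrate added at a range of concentrations and shaken 60 min at 37°C. Stopped with ice-cold acetonitrile plus internal standard, centrifuged, and supernatant analysed by reverse-phase HPLC. Michaelis–Menten constants for product formation derived.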

[7] = system: 4-oxo-4-HPR formation in pooled mouse liver microsomes (MLM); experiment: Effect of CYP enzyme inhibitors on 4-oxo-4-HPR formation from 4-HPR in MLM; assay type: in vitro ADME; settings: inhibitor 10 µM, 4-HPR 25 µM, 60 min
In short: (§1)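 Pooled liver microsomes (0.5 mg protein·mL−1) were preincubated 20 min at 37°C, pH 7.4 phosphate buffer, with the NADPH-generating system and a CYP2C8, 2C9 or 3A4 inhibitor or no inhibitor. Then 25 µM substrate was added for 60 min at 37°C. Acetonitrile/internal-standard quench, centrifugation, and HPLC quantitation of 4-oxo product followed. Performed in triplicate.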

[8] = system: 4-oxo-4-HPR formation in pooled human liver microsomes (HLM); experiment: Effect of CYP enzyme inhibitors on 4-oxo-4-HPR formation from 4-HPR in HLM; assay type: in vitro ADME; settings: inhibitor 10 µM, 4-HPR 25 µM, 60 min
In short: as §1

CYP3A4 = settings: inhibits other CYP isoforms at higher concentrations; ref Jia and Liu, 2007; cited from earlier work

| Reduction of 4-oxo-4-HPR formation from 4-HPR alone [7] | Reduction of 4-oxo-4-HPR formation from 4-HPR alone [8] | SMILES | Oral bioavailability [1] | Increase of plasma level over control (4-HPR without ketoconazole) ([2]; + ketoconazole 18.75 mg/kg, P < 0.01) | Increase of plasma level over control (4-HPR without ketoconazole) ([2]; + ketoconazole 25 mg/kg, 4 h after fifth dose, Fig 4C) | Maximum tolerated dose [3] | Concentrations exhibiting cytotoxic activity (human cancer cell lines) | 4-oxo-4-HPR concentrations formed from 4-HPR (human CYP3A4) | concentration at 0 h [4] | concentration at 2 h [4] | concentration at 4 h [4] | concentration at 6 h [4] | concentration at 8 h [4] | concentration at 4 h ([5]; athymic nude (nu/nu), mouse, plasma, oral, 180 mg/kg per day) | Increase of plasma level over control (4-HPR without ketoconazole) ([5]; nu/nu mice, + ketoconazole 75 mg/kg, P < 0.01) | Km at 60 min [6] | Concentrations at which specific for CYP3A4 (CYP3A4) |
| --- | --- | --- | --- | --- | --- | --- | --- | --- | --- | --- | --- | --- | --- | --- | --- | --- | --- |
| – | – | CC1=C(/C=C/C(C)=C/C=C/C(C)=C/C(=O)Nc2ccc(O)cc2)C(C)(C)CCC1 [4-HPR, N-(4-hydroxyphenyl)retinamide] | approximately 16% | 3.4 fold | twofold | 2450 mg·m^−2 per day | 1 to 10 µM | increased in a time-dependent manner | 7.04 ± 4.75 µM | 9.69 ± 7.3 µM | 12.8 µM | 13.1 ± 8.5 µM | 8.55 ± 6.42 µM | 14.5 µM | 2.2 fold | 25.8 µM | – |
| 40.9% | – | OC(Cn1cncn1)(Cn1cncn1)c1ccc(F)cc1F [fluconazole] | – | – | – | – | – | – | – | – | – | – | – | – | – | – | – |
| 96.5% | 33.7% | CC(=O)N1CCN(c2ccc(OCC3COC(Cn4ccnc4)(c4ccc(Cl)cc4Cl)O3)cc2)CC1 (stereo not drawn) [ketoconazole] | – | – | – | – | – | – | – | – | – | – | – | – | – | – | up to 1 µM |
